The record followed here is paper PMC6800648 (Cell chemical biology, 2019).

In data set [1] the target is T1, CBX7 (Mus musculus, UniProt Q8VDS3).
T1 sequence (Q8VDS3 2-69 limits assumed): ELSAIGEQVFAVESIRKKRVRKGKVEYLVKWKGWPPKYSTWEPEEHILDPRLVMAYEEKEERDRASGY
Put plainly: Polycomb in-vivo Assay. The data set is classed as cell-based. To be noted: for activity in the Polycomb in-vivo Assay (reactivation of GFP expression): 48-hour treatment, flow cytometry.

The subject of a further data set is mESCs. Briefly: CellTiter-Glo viability assay in mESCs. The format is cell-based, mouse. To be noted: 48 hr. A digest of the protocol:
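Mouse ES cells, 5,000 per well, exposed in technical triplicate for 48 hr at 37°C to a ten-point three-fold dilution series prepared from 50 mM DMSO stocks (0.2% DMSO final). Media-only wells served as negative controls. After equilibrating at room temperature, CellTiter-Glo was added, with 2 min shaking and 10 min settling, then luminescence read.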

Data set [2] has as its target T2, CBX7 (Mus musculus, UniProt Q8VDS3).
T2 sequence (Q8VDS3 1-158): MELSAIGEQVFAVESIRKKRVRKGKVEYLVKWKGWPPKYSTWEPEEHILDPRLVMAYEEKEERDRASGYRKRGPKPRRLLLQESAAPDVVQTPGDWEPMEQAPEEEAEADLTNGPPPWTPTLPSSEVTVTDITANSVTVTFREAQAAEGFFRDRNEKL
The format is cell-based. To be noted: TetOFF reporter cell line; UNC4976 compared to UNC3866 treatment.

In data set [3] the target is T3, CBX7 chromodomain (Homo sapiens, UniProt O95931).
T3 sequence (O95931 1-62): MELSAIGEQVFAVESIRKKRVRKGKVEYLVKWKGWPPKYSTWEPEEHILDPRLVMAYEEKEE
Put plainly: Electrophoretic mobility shift assay. The format is biochemical. To be noted: EMSA, 150 mM CBX7 and 100 nM FAM-dsDNA probe, 1:3 ratio of compound to CBX7. A digest of the protocol:
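Buffer: 25 mM Tris-HCl pH 7.4, 100 mM NaCl, 0.05% Tween-20, 2 mM DTT. Compound runs used 150 µM CBX7 with 100 nM FAM-DNA probe and 50 µM test compound (0.3% DMSO); protein-only runs used a three-fold CBX7 series. Binding 20 min on ice. Native 10% Tris-glycine gel at 100 V, 4°C, 90 min in the dark. FAM fluorescence imaged, then Coomassie-stained.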

The target in data set [4] is T3, CBX7 chromodomain. Briefly: Fluorescence polarization. The format is biochemical. To be noted: 30 μM CBX7 chromodomain, 100 nM FAM-dsDNA. A digest of the protocol: (§1)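 Buffer: 25 mM Tris-HCl pH 7.4, 100 mM NaCl, 0.05% Tween-20, 2 mM DTT; 100 nM FAM-dsDNA or FAM-ANRIL-RNA; 0.2% DMSO; 30 min at RT. Compound titration: eight-point three-fold series from 100 µM with 30 µM CBX7 chromodomain. Ratio mode: CBX7 and test compound co-diluted at fixed 3:1 from 300 µM/100 µM. Polarisation normalised to a no-protein control; α fitted by the Stockton-Ehlert allosteric model.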

The target in data set [5] is T3, CBX7 chromodomain. Briefly: Fluorescence polarization. The format is biochemical. To be noted: 30 μM CBX7 chromodomain, 100 nM FAM-ANRIL-RNA. A digest of the protocol: as §1

SMILES strings stand for the structures. Numbered stars: 1 amine (or outer) side, 2 acyl side, 3 side chain; on linkers, the order of the positions; unused ones are H or OH. Square brackets hold non-standard residues; d marks the D form. Peptide text beside a SMILES is read from it. * marks the point of attachment. X2 = COc1ccc(CN(C)CCCC[C@H](N[*:1])C(=O)[*:2])cc1; X5 = CN(CCCC[C@H](N[*:1])C(=O)[*:2])Cc1ccc(F)cc1; X8 = O=C([C@H](CCCCN(C1CCC1)C1CCC1)N[*:1])[*:2]; X3 = CN(CCCC[C@H](N[*:1])C(=O)[*:2])Cc1ccccc1; X7 = CN(CCCC[C@H](N[*:1])C(=O)[*:2])C1CCCCC1; X1 = CCCN(CCCC[C@H](N[*:1])C(=O)[*:2])C(C)C; X6 = CN(CCCC[C@H](N[*:1])C(=O)[*:2])C1CCCC1; Lys(Et,iPr) = CCN(CCCC[C@H](N)C(=O)O)C(C)C; X4 = COC(C)N(C)CCCC[C@H](N[*:1])C(=O)[*:2]; Benzoyl(4-tBu) = CC(C)(C)c1ccc(C(=O)*)cc1; X9 = O=C([C@H](CCCCN1CCCCC1)N[*:1])[*:2]; Lys(Et2) = CCN(CC)CCCC[C@H](N)C(=O)O; Lys(Me2) = CN(C)CCCC[C@H](N)C(=O)O; NMeA = CN[C@@H](C)C(=O)O

`CCN(CCCC[C@H](NC(=O)[C@H](CC(C)C)NC(=O)[C@H](C)NC(=O)[C@H](Cc1ccccc1)NC(=O)c1ccc(C(C)(C)C)cc1)C(=O)N[C@@H](CO)C(=O)OC)C(C)C` [UNC4941, methyl N^2-(4-(tert-butyl)benzoyl)-L-phenylalanyl-L-alanyl-L-leucyl-N^6-ethyl-N^6-isopropyl-L-lysyl-L-serinate] ({Benzoyl(4-tBu)}-FAL[Lys(Et,iPr)]S-OMe) displayed an EC50 at CBX7 [1] of 36.6 ± 1.14 µM.
With `COC(=O)[C@H](CO)NC(=O)[C@H](CCCCN(C)C(C)OC)NC(=O)[C@H](CC(C)C)NC(=O)[C@H](C)NC(=O)[C@H](Cc1ccccc1)NC(=O)c1ccc(C(C)(C)C)cc1` (stereo partly drawn) [UNC6481, methyl N^2-(4-(tert-butyl)benzoyl)-L-phenylalanyl-L-alanyl-L-leucyl-N^6-(1-methoxyethyl)-N^6-methyl-L-lysyl-L-serinate] ({Benzoyl(4-tBu)}-FAL[X4]S-OMe), a half-maximal response at CBX7 [1] (EC50) required 23.7 ± 1.74 µM.
Take `CCN(CC)CCCC[C@H](NC(=O)[C@H](CC(C)C)NC(=O)[C@H](C)N(C)C(=O)[C@H](Cc1ccccc1)NC(=O)c1ccc(C(C)(C)C)cc1)C(=O)N[C@@H](CO)C(=O)OC` [UNC4219, methyl N^2-N-((4-(tert-butyl)benzoyl)-L-phenylalanyl)-N-methyl-L-alanyl-L-leucyl-N^6,N^6-diethyl-L-lysyl-L-serinate, reference compound] ({Benzoyl(4-tBu)}-F[NMeA]L[Lys(Et2)]S-OMe): the “activity in the Polycomb in-vivo Assay (reactivation of GFP expression)” value (“activity in the Polycomb in-vivo Assay” for short) on CBX7 [1] was “inactive”. Further, the “mESC viability upon compound treatment” value with mESCs is given as “non-toxic”. Also, the “derepression of the GFP reporter gene / maintenance of Polycomb silencing” value at CBX7 [2] was “unaffected”. Also, at CBX7 chromodomain [3], the “effect on FAM-dsDNA binding to CBX7” value is listed as “no effect”.
As for `COc1cccc(C(=O)N2CCN(C(=O)COc3cccc(C)c3)CC2)c1OC` [MS452, reference compound], on CBX7 [1], the “activity in the Polycomb in-vivo Assay” value was “inactive”. For the same compound, the “change of fluorescence polarization on compound titration” value at CBX7 chromodomain [4] and at CBX7 chromodomain [5] was “slight destabilizing effect” each time. Besides, the “effect on FAM-dsDNA binding to CBX7” value at CBX7 chromodomain [3] was “no effect”.
Regarding `COC(=O)[C@H](CO)NC(=O)[C@H](CCCCN(C)Cc1ccccc1)NC(=O)[C@H](CC(C)C)NC(=O)[C@H](C)NC(=O)[C@H](Cc1ccccc1)NC(=O)c1ccc(C(C)(C)C)cc1` [UNC6375, methyl N^6-benzyl-N^2-(4-(tert-butyl)benzoyl)-L-phenylalanyl-L-alanyl-L-leucyl-N^6-methyl-L-lysyl-L-serinate] ({Benzoyl(4-tBu)}-FAL[X3]S-OMe), the EC50 on CBX7 [1] worked out at 2.36 ± 0.115 µM.
At CBX7 [1], `COC(=O)[C@H](CO)NC(=O)[C@H](CCCCN(C)Cc1ccc(OC)cc1)NC(=O)[C@H](CC(C)C)NC(=O)[C@H](C)NC(=O)[C@H](Cc1ccccc1)NC(=O)c1ccc(C(C)(C)C)cc1` [UNC6483, methyl N^2-(4-(tert-butyl)benzoyl)-L-phenylalanyl-L-alanyl-L-leucyl-N^6-(4-methoxybenzyl)-N^6-methyl-L-lysyl-L-serinate] ({Benzoyl(4-tBu)}-FAL[X2]S-OMe) registered a concentration giving a half-maximal response (EC50) of 2.06 ± 0.135 µM.
As for `Cc1ccccc1Cn1c(=N)n(CC(O)c2ccc(Cl)c(Cl)c2)c2ccccc21.Cl` (centres unmarked) [MS351, reference compound], the “activity in the Polycomb in-vivo Assay” value at CBX7 [1] is “inactive”. The “change of fluorescence polarization on compound titration” value at CBX7 chromodomain [4] and on CBX7 chromodomain [5] was “did not observe increased fluorescence polarization” throughout. Moreover, on CBX7 chromodomain [3], the “effect on FAM-dsDNA binding to CBX7” value is “did not observe enhancement”.
`COC(=O)[C@H](CO)NC(=O)[C@H](CCCCN(C)C)NC(=O)[C@H](CC(C)C)NC(=O)[C@H](C)NC(=O)[C@H](Cc1ccccc1)NC(=O)c1ccc(C(C)(C)C)cc1` [UNC5352, methyl N^2-(4-(tert-butyl)benzoyl)-L-phenylalanyl-L-alanyl-L-leucyl-N^6,N^6-dimethyl-L-lysyl-L-serinate] ({Benzoyl(4-tBu)}-FAL[Lys(Me2)]S-OMe) registered an EC50 on CBX7 [1] of 105 ± 11.3 µM.
As to `COC(=O)[C@H](CO)NC(=O)[C@H](CCCCN1CCCCC1)NC(=O)[C@H](CC(C)C)NC(=O)[C@H](C)NC(=O)[C@H](Cc1ccccc1)NC(=O)c1ccc(C(C)(C)C)cc1` [UNC6374, methyl ((S)-2-((S)-2-((S)-2-((S)-2-(4-(tert-butyl)benzamido)-3-phenylpropanamido)propanamido)-4-methylpentanamido)-6-(piperidin-1-yl)hexanoyl)-L-serinate] ({Benzoyl(4-tBu)}-FAL[X9]S-OMe), the concentration for a half-maximal effect (EC50) at CBX7 [1] stood at 33.1 ± 1.9 µM.
On to `COC(=O)[C@H](CO)NC(=O)[C@H](CCCCN(C)Cc1ccc(F)cc1)NC(=O)[C@H](CC(C)C)NC(=O)[C@H](C)NC(=O)[C@H](Cc1ccccc1)NC(=O)c1ccc(C(C)(C)C)cc1` [UNC6376, methyl N^2-(4-(tert-butyl)benzoyl)-L-phenylalanyl-L-alanyl-L-leucyl-N^6-(4-fluorobenzyl)-N^6-methyl-L-lysyl-L-serinate] ({Benzoyl(4-tBu)}-FAL[X5]S-OMe), for which, at CBX7 [1], the EC50 was 2.22 ± 0.194 µM.
Compound `COC(=O)[C@H](CO)NC(=O)[C@H](CCCCN(C)C1CCCC1)NC(=O)[C@H](CC(C)C)NC(=O)[C@H](C)NC(=O)[C@H](Cc1ccccc1)NC(=O)c1ccc(C(C)(C)C)cc1` [UNC6371, methyl N^2-(4-(tert-butyl)benzoyl)-L-phenylalanyl-L-alanyl-L-leucyl-N^6-cyclopentyl-N^6-methyl-L-lysyl-L-serinate] ({Benzoyl(4-tBu)}-FAL[X6]S-OMe) had an EC50 on CBX7 [1] of about 20 µM.
In turn, `CCCN(CCCC[C@H](NC(=O)[C@H](CC(C)C)NC(=O)[C@H](C)NC(=O)[C@H](Cc1ccccc1)NC(=O)c1ccc(C(C)(C)C)cc1)C(=O)N[C@@H](CO)C(=O)OC)C(C)C` [UNC4971, methyl N^2-(4-(tert-butyl)benzoyl)-L-phenylalanyl-L-alanyl-L-leucyl-N^6-isopropyl-N^6-propyl-L-lysyl-L-serinate] ({Benzoyl(4-tBu)}-FAL[X1]S-OMe) came in with an EC50 on CBX7 [1] of 26.5 ± 3.24 µM.
With `COC(=O)[C@H](CO)NC(=O)[C@H](CCCCN(C1CCC1)C1CCC1)NC(=O)[C@H](CC(C)C)NC(=O)[C@H](C)NC(=O)[C@H](Cc1ccccc1)NC(=O)c1ccc(C(C)(C)C)cc1` [UNC6370, methyl N^2-(4-(tert-butyl)benzoyl)-L-phenylalanyl-L-alanyl-L-leucyl-N^6,N^6-dicyclobutyl-L-lysyl-L-serinate] ({Benzoyl(4-tBu)}-FAL[X8]S-OMe), the EC50 at CBX7 [1] turned out to be 13.7 ± 0.535 µM.
At CBX7 [1], `COC(=O)[C@H](CO)NC(=O)[C@H](CCCCN(C)C1CCCCC1)NC(=O)[C@H](CC(C)C)NC(=O)[C@H](C)NC(=O)[C@H](Cc1ccccc1)NC(=O)c1ccc(C(C)(C)C)cc1` [UNC6372, methyl N^2-(4-(tert-butyl)benzoyl)-L-phenylalanyl-L-alanyl-L-leucyl-N^6-cyclohexyl-N^6-methyl-L-lysyl-L-serinate] ({Benzoyl(4-tBu)}-FAL[X7]S-OMe) returned an EC50 of 4.59 ± 0.292 µM.
